This note sets out measurements from ChEMBL document CHEMBL6182829, “Developing peptide-based fusion inhibitors as an antiviral strategy utilizing coronin 1 as a template” (RSC Med Chem, 2025).

The source made the active and inactive calls. The rule behind the calls is not given here. Where a SMILES comes first, the peptide text is derived from it.

Assay [1] concerns Lipid bilayer. Briefly: Inhibition of PEG-induced DOPC/DOPE/DOPG/CH (50/30/10/10 mol%) (10 CH) small unilamellar vesicles fusion assessed as content mixing at 1:100 compound: lipid concentration preincubated for 10 mins followed by PEG addition by spectrofluorometric analysis (reference value: 33 %). The procedure, abridged: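 Tb3+-loaded (8 mM TbCl3) and DPA-loaded (80 mM) SUVs, external probe removed by Sephadex G-75, mixed 1:1 at 200 μM total lipid in 10 mM TES, 100 mM NaCl, 1 mM EDTA, 1 mM CaCl2, pH 7.4, 37 °C; 2 μM peptide added 10 min before 6% (w/v) PEG; Tb/DPA fluorescence rise over time, normalized with detergent; inhibition relative to no-peptide control.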

For assay [2], the system named is Lipid bilayer. Nature of the assay: Inhibition of PEG-induced DOPC/DOPE/DOPG/CH (40/30/10/20 mol%) (20 CH) small unilamellar vesicles fusion assessed as content mixing at 1:100 compound: lipid concentration preincubated for 10 mins followed by PEG addition by spectrofluorometric analysis. In a few lines: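 Content mixing by Tb3+/DPA complex fluorescence. Vesicles loaded with 8 mM TbCl3 or 80 mM DPA, external probe removed by gel filtration. Mixed 1:1 at 200 μM lipid; peptide 2 μM added 10 min before 6% (w/v) PEG, 37 °C. Normalised to co-encapsulated and detergent-treated samples.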

Usually inhibition stands for the drop in the measured response relative to a control, in per cent. Turning to `CC[C@H](C)[C@H](NC(=O)[C@H](CC(C)C)NC(=O)[C@H](C)NC(=O)[C@@H](NC(=O)[C@H](Cc1ccccc1)NC(=O)[C@H](CCCCN)NC(=O)[C@@H]1CCCN1C(=O)[C@H](CC(N)=O)NC(=O)[C@@H](NC(=O)[C@H](C)NC(=O)[C@H](CS)NC(=O)[C@H](Cc1ccccc1)NC(=O)CNC(=O)[C@H](CO)NC(=O)[C@H](CC(=O)O)NC(=O)[C@H](Cc1c[nH]c2ccccc12)NC(=O)[C@@H](NC(=O)[C@@H](N)[C@@H](C)O)[C@@H](C)O)C(C)C)C(C)C)C(=O)N[C@@H](CS)C(=O)N[C@@H](CCC(=O)O)C(=O)N[C@@H](C)C(=O)N[C@@H](CO)C(=O)NCC(=O)O` (H-TTWDSGFCAVNPKFVALICEASG-OH), the inhibition with Lipid bilayer [1] worked out at 5%. Also, in the assay on Lipid bilayer [2], the inhibition result is “inactive”.
